Only some compounds are listed: those with a hit (about 2.5% of all), similar ones and a draw of the others.
E coli Lon inh: inhibitors of E. coli Lon protease; P0A9M0; purified E. coli Lon protease, fluorescence polarization; inhibition, % at 7.94 µM; 0.42% of 360,000 active; in the data active means inhibition above about 13%, passing the limit was not always enough;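 further: 0% = enzyme with probe and DMSO and 100% = no enzyme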
TDP2 inh: blocks human TDP2 phosphodiesterase activity | O95551 | recombinant TDP2, T5PNP hydrolysis, p-nitrophenol absorbance 415 nm | inhibition, % at 12.8 µM | 0.34% of 370,000 active | AID 720702;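 active means inhibition above the mean of all tested compounds plus 3 SD, set per campaign, cut at about 25% in these data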;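 further: 0% = DMSO with enzyme and 100% = buffer with substrate but no TDP2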
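Material: recombinant human TDP2; quantity: TDP2 enzyme at 120 nM final; medium: Tris-HCl pH 7.5 with MgCl2; compound: single concentration, 12.8 µM nominal, with 1% DMSO; incubation: 2 h enzyme incubation at 37 °C; signal: epi absorbance; measure: percent inhibition; benchmarks: high control without enzyme, low control DMSO plus TDP2; repeats: singlicate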
PAD4 inh: blocks human protein arginine deiminase 4; recombinant PAD4, RCA probe fluorescence polarization; inhibition, % at 6.36 µM; 0.41% of 330,000 active;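 active means percent inhibition above a cutoff equal to the mean of all tested compounds plus 3 SD, cut at about 15% in these data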;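 further: 0% = PAD4 with RCA probe and DMSO and 100% = probe without PAD4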
PRMT1 FP inh: PRMT1 (human) inhibition, primary screen. Q99873. recombinant PRMT1, activity-based probe fluorescence polarization. inhibition, % at 2.79 µM. 1.3% of 370,000 active. AID 652257;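 active means inhibition above about 21% made by adding two undisclosed values, limit read from the data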
GSTO1 inh: counter-screen for RBBP9 inhibitors: inhibitors of human GSTO1 | recombinant GSTO1, activity-based probe fluorescence polarization | 1.1% of 300,000 active | inhibition, % at 5.96 µM;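 active means inhibition above the campaign mean inhibition plus 3 SD, cut at about 35% in these data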;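 further: 0% = GSTO1-1 with DMSO and 100% = wells lacking GSTO1-1 enzyme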
Target sequence (P78417 whole entry, looked up): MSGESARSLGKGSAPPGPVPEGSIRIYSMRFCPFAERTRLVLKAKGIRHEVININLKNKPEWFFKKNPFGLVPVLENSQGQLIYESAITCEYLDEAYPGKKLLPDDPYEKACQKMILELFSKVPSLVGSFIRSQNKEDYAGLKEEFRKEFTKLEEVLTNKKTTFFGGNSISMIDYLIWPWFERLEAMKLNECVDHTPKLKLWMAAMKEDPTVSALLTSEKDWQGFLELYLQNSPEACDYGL
TDP2 inh conf: human TDP2 inhibition, confirmation; shares compounds with TDP2 inh; recombinant human TDP2, absorbance read-out; inhibition, % at 12.8 µM; 22% of 1,100 active; in the data active means inhibition above about 25%;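 further: 0% = vehicle with enzyme and 100% = no enzyme buffer only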
An asterisk follows results filed as active.

For Cc1ccc(NC(=O)C2CCN(S(=O)(=O)c3ccccc3)CC2)cc1 the results were E coli Lon inh 0, TDP2 inh 30*, PAD4 inh -6, PRMT1 FP inh -2, GSTO1 inh 6 and TDP2 inh conf 6.
Screening O=C(OCC#CCSc1nnc(-c2ccccc2)o1)c1ccc(F)cc1 returned TDP2 inh 0 and PRMT1 FP inh -2.
`N#Cc1c(N(CCO)CCO)nc(N)c2c(N)nc3c(c12)CC(=O)N3Cc1cccs1` gave E coli Lon inh -7, PAD4 inh -7 and GSTO1 inh 7.
CCOC(=O)c1c(C)oc2c1cc(NS(=O)(=O)c1ccc(C(=O)O)cc1)c1ccccc12 was read as E coli Lon inh -4, TDP2 inh 34*, PAD4 inh -15, PRMT1 FP inh 7, GSTO1 inh 24 and TDP2 inh conf 16.
Cc1nnc(SCC(=O)N(C)Cc2ccccc2)[nH]c1=O was read as E coli Lon inh -9, TDP2 inh 43*, PAD4 inh 4, PRMT1 FP inh -3, GSTO1 inh 10 and TDP2 inh conf -5.
C[n+]1c(-c2ccccc2)cc2c(=Cc3ccccc3)c3ccccc3n21 was read as E coli Lon inh -3, TDP2 inh 36*, PRMT1 FP inh 6 and TDP2 inh conf 47*.
CCc1ccc(OCCOCCN2CCN(C)CC2)cc1 was read as E coli Lon inh 7, TDP2 inh 32*, PAD4 inh 4, PRMT1 FP inh -2, GSTO1 inh 1 and TDP2 inh conf 20.
Screening CC(C)(C)OC(=O)NCc1cc(F)ccc1/C=C/S(=O)(=O)NCc1ccccc1 returned TDP2 inh -1 and PRMT1 FP inh 6.
Screening COC(=O)c1sc2nc(-c3ccccc3)c3c(c2c1N)CCCC3 returned E coli Lon inh -12, TDP2 inh -5, PAD4 inh 0, PRMT1 FP inh -1 and GSTO1 inh -2.
`O=C([C@@H]1C[C@H]1c1ccccc1)N1CC[C@H]2[C@H](CCCN2Cc2cc(F)cc(F)c2)C1` gave TDP2 inh -4 and PRMT1 FP inh -2.
Screening COc1ccc(Br)c(Cn2c(C)c(C(=O)NCc3cccc([N+](=O)[O-])c3)sc2=O)c1 returned E coli Lon inh -5, TDP2 inh -7 and PRMT1 FP inh -5.
Screening COc1ccccc1Cc1c(-c2ccc(OC)c(OC)c2)nc2cc(C)c(Br)c(C)n12 returned E coli Lon inh -18, TDP2 inh 33*, PRMT1 FP inh 8 and TDP2 inh conf 2.
`O=C(O)CN1C(=O)/C(=C\c2cc(Br)ccc2OCc2ccc(Cl)cc2)SC1=S` gave E coli Lon inh -4, TDP2 inh 26*, PRMT1 FP inh 19 and TDP2 inh conf 17.
`O=C(c1nc2ccccn2c1CNCCCn1cccn1)N1CCCC1` gave E coli Lon inh 3, TDP2 inh 28*, PAD4 inh 1, PRMT1 FP inh 4, GSTO1 inh -5 and TDP2 inh conf -8.
Screening COc1ccc(CCNC(=O)c2ccccc2)cc1 returned E coli Lon inh -4, TDP2 inh 70*, PAD4 inh -7, PRMT1 FP inh 2, GSTO1 inh 3 and TDP2 inh conf 2.
Screening CC(NC(=O)c1cc2ccc(C(F)(F)F)cc2nc1N)c1cccc2ccccc12 (centres undefined) returned TDP2 inh 4 and PRMT1 FP inh 0.
Screening Cc1ccc(C(=O)Nc2c(-c3ccc(Cl)cc3)[nH][nH]c2=O)cc1 returned E coli Lon inh -2, TDP2 inh 61*, PRMT1 FP inh 2 and TDP2 inh conf 27*.

Bioassay records (PubChem BioAssay)
